Reference: ChEMBL document CHEMBL1123829, “Resolved cis-10-hydroxy-4-n-propyl-1,2,3,4,4a,5,6,10b- octahydrobenzo[f]quinoline : central serotonin stimulating properties” (1987)
The source made the active and inactive calls. The rule behind the calls is not given here.

Key:
Rattus norvegicus [1] = organism: Rattus norvegicus; assay: Compound was tested for Dopa accumulation in limbic system (brain) of reserpinized rat; I = Inactive; assay type: functional, organism-based
Rattus norvegicus [2] = organism: Rattus norvegicus; assay: Compound was tested for Dopa accumulation in corpus striatum(brain) of reserpinized rat; I = Inactive; assay type: functional, organism-based
Rattus norvegicus [3] = organism: Rattus norvegicus; assay: Compound was tested for 5-HTP accumulation in corpus striatum (brain) of reserpinized rat.; assay type: functional
Summary of the method: (§1)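 Male Sprague-Dawley rats (200–300 g), pretreated with reserpine in glacial acetic acid/5.5% glucose. Compounds were given sc in saline at neutral pH. 5-HTP in striatum, limbic system or hemispheres was measured by HPLC with electrochemical detection. Dose-response curves used 4–6 dose levels per substance and region, with 95% confidence limits by modified probit analysis.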

Rattus norvegicus [4] = organism: Rattus norvegicus; assay: Compound was tested for 5-HTP accumulation in limbic system (brain) of reserpinized rat.; assay type: functional; summary of the method: as §1
Rattus norvegicus [5] = organism: Rattus norvegicus; assay: Compound was tested for Dopa accumulation in hemispheres (brain) of reserpinized rat; I = Inactive; assay type: functional, organism-based
Rattus norvegicus [6] = organism: Rattus norvegicus; assay: Compound was tested for 5-HTP accumulation in hemispheres (brain) of reserpinized rat.; assay type: functional; summary of the method: as §1
Rattus norvegicus [7] = organism: Rattus norvegicus; assay: Compound was tested for 5-HTP accumulation in corpus striatum(brain) of reserpinized rat; assay type: functional; summary of the method: as §1
Rattus norvegicus [8] = organism: Rattus norvegicus; assay: Compound was tested for 5-HTP accumulation in hemispheres (brain) of reserpinized rat; assay type: functional; summary of the method: as §1
Rattus norvegicus [9] = organism: Rattus norvegicus; assay: Compound was tested for 5-HTP accumulation in limbic system(brain) of reserpinized rat; assay type: functional; summary of the method: as §1
Rattus norvegicus [10] = organism: Rattus norvegicus; assay: Compound was tested for Dopa accumulation in limbic system(brain) of reserpinized rat; I = Inactive; assay type: functional, organism-based
Rattus norvegicus [11] = assay: Compound was tested for Dopa accumulation in limbic system(brain) of reserpinized rat; A partial agonistic response at a dose of 12.5 uM/kg; assay type: functional, organism-based; details: filed as partial agonist
Rattus norvegicus [12] = assay: Compound was tested for Dopa accumulation in corpus striatum(brain) of reserpinized rat; A partial agonistic response at a dose of 25 uM/kg; assay type: functional, organism-based; details: filed as partial agonist
Rattus norvegicus [13] = assay: Compound was tested for 5-HTP accumulation in hemispheres (brain) of reserpinized rat; A partial agonistic response at a dose of 50 uM/kg; assay type: functional, organism-based; details: filed as partial agonist
Rattus norvegicus [14] = assay: Compound was tested for Dopa accumulation in hemispheres (brain) of reserpinized rat; A partial agonistic response at a dose of 50 uM/kg; assay type: functional, organism-based; details: filed as partial agonist
Rattus norvegicus [15] = assay: Compound was tested for 5-HTP accumulation in corpus striatum(brain) of reserpinized rat; A partial agonistic response at a dose of 25 uM/kg; assay type: functional, organism-based; details: filed as partial agonist
Rattus norvegicus [16] = assay: Compound was tested for 5-HTP accumulation in limbic system(brain) of reserpinized rat; A partial agonistic response at a dose of 12.5 uM/kg; assay type: functional, organism-based; details: filed as partial agonist
Rattus norvegicus [17] = organism: Rattus norvegicus; assay: Compound was tested for 5-HTP accumulation in hemispheres (brain) of reserpinized rat; I = Inactive; assay type: functional; summary of the method: as §1
Rattus norvegicus [18] = organism: Rattus norvegicus; assay: Compound was tested for 5-HTP accumulation in corpus striatum(brain) of reserpinized rat.; assay type: functional; summary of the method: as §1
Rattus norvegicus [19] = organism: Rattus norvegicus; assay: Compound was tested for 5-HTP accumulation in limbic system(brain) of reserpinized rat.; assay type: functional; summary of the method: as §1

CCCN(CCC)[C@@H]1CCc2cccc(O)c2[C@@H]1C was tested, and the ED50 (Rattus norvegicus [1]) was “inactive”, the ED50 (Rattus norvegicus [2]) was “inactive” and the ED50 (Rattus norvegicus [3]) was 0.04 µmol/kg. For the same compound, the ED50 (Rattus norvegicus [4]) was 0.09 µmol/kg, the ED50 (Rattus norvegicus [5]) was “inactive” and the ED50 (Rattus norvegicus [6]) was 0.09 µmol/kg.

With CCCN1CCCC2c3c(O)cccc3CCC21 (stereo in doubt) [listing 1 of 2 here] the ED50 (Rattus norvegicus [7]) was 3.63 µmol/kg, the ED50 (Rattus norvegicus [8]) was 3.47 µmol/kg and the ED50 (Rattus norvegicus [9]) was 2.57 µmol/kg.

With CCCN1CCCC2c3c(O)cccc3CCC21 (stereo in doubt) [listing 2 of 2 here] the ED50 (Rattus norvegicus [10]) was “inactive”, the ED50 (Rattus norvegicus [2]) was “inactive” and the ED50 (Rattus norvegicus [5]) was “inactive”.

CCCN1CCCC2c3c(O)cccc3CCC21 (stereo in doubt; 4) [listing 1 of 2 here] was tested, and the ED50 (Rattus norvegicus [10]) was “inactive”, the ED50 (Rattus norvegicus [2]) was “inactive” and the ED50 (Rattus norvegicus [5]) was “inactive”.

CCCN1CCCC2c3c(O)cccc3CCC21 (centres undefined) was tested, and the ED50 (Rattus norvegicus [11]) was “Partial agonist”, the ED50 (Rattus norvegicus [12]) was “Partial agonist” and the ED50 (Rattus norvegicus [13]) was “Partial agonist”. For the same compound, the ED50 (Rattus norvegicus [14]) was “Partial agonist”, the ED50 (Rattus norvegicus [15]) was “Partial agonist” and the ED50 (Rattus norvegicus [16]) was “Partial agonist”.

Work on CCCN1CCCC2c3c(O)cccc3CCC21 (stereo in doubt; 4) [listing 2 of 2 here] yielded an ED50 (Rattus norvegicus [17]) of 4.5 µmol/kg, an ED50 (Rattus norvegicus [18]) of 3.4 µmol/kg and an ED50 (Rattus norvegicus [19]) of 3.4 µmol/kg.
